From ChEMBL document CHEMBL4765441, “Design, synthesis and anti-cancer activity of pyrrole-imidazole polyamides through target-downregulation of c-kit gene expression” (Eur J Med Chem, 2020) come the findings set out here.

Activity calls are given as the source filed them. The rule behind the calls is not given here.

For assay [1], the system named is SGC-7901. Put plainly: Antiproliferative activity against human SGC7901 cells assessed as reduction in cell viability incubated for 48 hrs by xCELLigence RTCA. Type of assay: functional, cell-based. Conditions: SGC-7901, 48 h.
In assay [2] the test system is SGC-7901. Put plainly: Induction of morphological changes in human SGC7901 cells assessed as apoptotic body formation at 7.5 uM incubated for 36 hrs by microscopic analysis. Type of assay: functional, cell-based. Summed up:
(§1)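 Cells seeded at 2 × 10^5 per well and grown 24 h. Medium then replaced with compound-containing medium. After 36 h co-culture, morphology inspected by light microscopy.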

Assay [3] concerns A549. Nature of the assay: Induction of morphological changes in human A549 cells assessed as cell detachment at 15 uM incubated for 36 hrs by microscopic analysis. Type of assay: functional, cell-based. Summed up:
as §1

For assay [4], the system named is A549. Nature of the assay: Induction of morphological changes in human A549 cells assessed as membrane bulge at 15 uM incubated for 36 hrs by microscopic analysis. Type of assay: functional, cell-based. Summed up:
as §1

The subject of assay [5] is SGC-7901. Put plainly: Induction of apoptosis in human SGC7901 cells assessed as early apoptotic cells at 15 uM incubated for 36 hrs by Annexin V-FITC/propidium iodide staining-based flow cytometric analysis (reference value: 2.74 %). Type of assay: functional. On the technique in general: Flow cytometry measures light scatter and fluorescence of single cells or particles in a stream.

The test system of assay [6] is A549. Nature of the assay: Induction of apoptosis in human A549 cells assessed as necrotic cells at 7.5 uM incubated for 36 hrs by Annexin V-FITC/propidium iodide staining-based flow cytometric analysis (reference value: 0.31 %). Type of assay: functional.
Assay [7] has as its system A549. Nature of the assay: Induction of apoptosis in human A549 cells assessed as early apoptotic cells at 15 uM incubated for 36 hrs by Annexin V-FITC/propidium iodide staining-based flow cytometric analysis (reference value: 1.41 %). Type of assay: functional.
Assay [8] has as its system A549. Put plainly: Induction of apoptosis in human A549 cells assessed as necrotic cells at 15 uM incubated for 36 hrs by Annexin V-FITC/propidium iodide staining-based flow cytometric analysis (reference value: 0.31 %). Type of assay: functional.
For assay [9], the system named is SGC-7901. Put plainly: Down regulation of c-kit gene expression in human SGC-7901 cells incubated for 36 hrs by Western blot analysis. Type of assay: functional, cell-based. Summed up:
(§2)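 Cells exposed to compound for 36 h, then lysed in RIPA and protein measured by BCA. 30 units of total protein separated by 10% SDS-PAGE, transferred to PVDF and blocked with 5% BSA. Primary antibodies, with β-tubulin as reference, at 4 °C; secondary 2 h; ECL detection. Bands quantified by densitometry, mean ± SD, n = 3.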
On the technique in general: In western blotting, separated proteins are transferred to a membrane and probed.

Assay [10] has as its system A549. Put plainly: Down regulation of c-kit gene expression in human A549 cells incubated for 36 hrs by Western blot analysis. Type of assay: functional, cell-based. Summed up: as §2

What is called IC50 is the concentration at which inhibition is half-maximal.

With `CC(=O)Nc1cn(C)c(C(=O)Nc2cn(C)c(C(=O)Nc3cc(C(=O)Nc4cn(C)c(C(=O)NCCC(=O)Nc5cn(C)c(C(=O)Nc6cn(C)c(C(=O)NCC[C@@H](N)C(=O)Nc7cc(C(=O)Nc8cc(C(=O)NC[C@@H](O)CC(=O)Nc9cc(C(=O)Nc%10cn(C)c(C(=O)Nc%11cc(C(=O)Nc%12cc(C(=O)NCCC(=O)NCCCN(C)C)n(C)c%12)n(C)c%11)n%10)n(C)c9)n(C)c8)n(C)c7)n6)n5)n4)n(C)c3)n2)n1.Cl.Cl`, in the assay on SGC-7901 [1], the half-maximal inhibitory concentration (IC50) came to 2960 nM. Moreover, the outcome in the assay with SGC-7901 [2], in the assay on A549 [3] and in the assay with A549 [4] was Active. The Activity in the assay with SGC-7901 [5] is 41.7%; in the assay on A549 [6], 2.76%; with A549 [7], 28.9%; in the assay on A549 [8] it was 0.12%; with SGC-7901 [9], “Dose-dependent effect”; in the assay on A549 [10], “Dose-dependent effect”.
